Data taken from ChEMBL document CHEMBL1649583 (Antimicrob Agents Chemother, 2009).
In brackets after ≈: the same amount, converted by molar mass.

What was measured:
Homo sapiens [1] = experiment: Absorption rate constant in human adults with pulmonary tuberculosis at 600 mg administered daily for 7 days; type: ADME, organism-based; settings: in vivo, 168 h
In short: (§1)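 Adults with pulmonary TB (once daily n=10, twice daily n=9) fasted overnight before the fifth morning dose. Plasma was drawn at steady state predose and 1, 2, 4, 8, 12, 18 and 24 h after dosing, stored at -80°C, and assayed by validated HPLC (standards 0.5–30 μg/ml). ka comes from a one-compartment NPAG population model fitted per regimen, reported as the median of individual Bayesian estimates.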

[2] = Cmax in human adults with pulmonary tuberculosis at 600 mg administered daily for 7 days; type: ADME, organism-based; design: dose 600 mg; settings: in vivo
In short: (§2)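 Plasma was drawn at steady state, predose and at 1, 2, 4, 8, 12, 18 and 24 h, and stored at -80°C. Assay was validated HPLC with 0.5–30 μg/ml standards. A one-compartment population model (NPAG) gave median individual Bayesian estimates; other parameters came from standard equations.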

[3] = fT>MIC in human adults with pulmonary tuberculosis at 600 mg administered twice daily for 5 days; type: functional
In short: (§3)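 Steady-state plasma profiles after the fifth 600 mg dose, given once or twice daily, were fitted with a one-compartment population model. Concentrations were corrected to free drug assuming 31% protein binding. MIC came from each patient's pretreatment sputum isolate, tested by Bactec 460 and on Middlebrook 7H-10 agar. The result is the percent of the dosing interval with free drug above MIC.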

[4] = Cmax in human adults with pulmonary tuberculosis at 600 mg administered twice daily for 7 days; type: ADME, organism-based; design: dose 600 mg; settings: in vivo; in short: as §2
[5] = Apparent oral clearance in human adults with pulmonary tuberculosis at 600 mg administered daily for 7 days; type: ADME, organism-based; settings: in vivo; in short: as §2
[6] = Elimination half life in human adults with pulmonary tuberculosis at 600 mg administered daily for 7 days; type: ADME, organism-based; settings: in vivo, read-out: beta t1/2 (converted); in short: as §2
[7] = test system: Mycobacterium tuberculosis; experiment: Antimicrobial activity against Mycobacterium tuberculosis in human adults with pulmonary tuberculosis at 600 mg administered daily for 7 days; type: functional; settings: 168 h
[8] = Elimination rate constant in human adults with pulmonary tuberculosis at 600 mg administered twice daily for 7 days; type: ADME, organism-based; settings: in vivo; in short: as §2
[9] = Apparent oral clearance in human adults with pulmonary tuberculosis at 600 mg administered twice daily for 7 days; type: ADME, organism-based; settings: in vivo; in short: as §2
[10] = fT>MIC in human adults with pulmonary tuberculosis at 600 mg administered once daily for 5 days; type: functional; in short: as §3
[11] = test system: Mycobacterium tuberculosis; experiment: Antimicrobial activity against Mycobacterium tuberculosis in human adults with pulmonary tuberculosis at 600 mg administered twice for 7 days; type: functional; settings: 168 h
Homo sapiens [12] = experiment: Absorption rate constant in human adults with pulmonary tuberculosis at 600 mg administered twice daily for 7 days; type: ADME, organism-based; settings: in vivo, 168 h; in short: as §1
[13] = Cmax in human adults with pulmonary tuberculosis at 600 mg administered twice daily for 5 days; type: ADME, organism-based; design: dose 600 mg; settings: in vivo; in short: as §2
[14] = Elimination rate constant in human adults with pulmonary tuberculosis at 600 mg administered daily for 7 days; type: ADME, organism-based; settings: in vivo; in short: as §2
[15] = Elimination half life in human adults with pulmonary tuberculosis at 600 mg administered twice daily for 7 days; type: ADME, organism-based; settings: in vivo, read-out: beta t1/2 (converted); in short: as §2
[16] = Tmax in human adults with pulmonary tuberculosis at 600 mg administered daily for 7 days; type: ADME, organism-based; settings: in vivo; in short: as §2
[17] = Cmax in human adults with pulmonary tuberculosis at 600 mg administered once daily for 5 days; type: ADME, organism-based; design: dose 600 mg; settings: in vivo; in short: as §2
[18] = Tmax in human adults with pulmonary tuberculosis at 600 mg administered twice daily for 7 days; type: ADME, organism-based; settings: in vivo; in short: as §2

CC(=O)NC[C@H]1CN(c2ccc(N3CCOCC3)c(F)c2)C(=O)O1 [LINEZOLID]
ka (Homo sapiens [1]): 1.5 h⁻¹ | Cmax [2]: 14900 ng/mL | fT>MIC [3]: 100% | Cmax [4]: 19400 ng/mL | CL/F [5]: 118 mL/min | half-life [6]: 174 min | MIC [7]: 1 µg/mL (≈ 2.96 µM) | k el at 168 h [8]: 5.56e-05 s⁻¹ | CL/F [9]: 80 mL/min | fT>MIC [10]: 62.8% | MIC [11]: 0.5 µg/mL (≈ 1.48 µM) | ka (Homo sapiens [12]): 2.7 h⁻¹ | Cmax [13]: 13400 ng/mL | k el at 168 h [14]: 5.56e-05 s⁻¹ | half-life [15]: 276 min | Tmax [16]: 1.5 h | Cmax [17]: 10300 ng/mL | Tmax [18]: 1 h
